Consider 3 molecules from ChEMBL document CHEMBL1145069, “Stereospecific synthesis of 5-substituted 2-bisarylthiocyclopentane carboxylic acids as specific matrix metalloproteinase inhibitors” (J Med Chem, 2003).

“And” between values parts separate entries of the source, which are not always exact repeats. Equal values may be shown once.

By half-life is commonly meant the time needed for the level to fall by half in the phase considered. The low end stands for rapid decline, the high end for slow decline. One may read the Cmax as the highest concentration seen after dosing. One may read the IC50 as the concentration that gives 50% inhibition. By bioavailability is commonly meant the share of a dose that reaches the circulation, judged against a reference dose that is usually intravenous. Read a low bioavailability as poor availability.

A short description of data set [1]: In vivo half life in mice after 50 mg/kg (po) administration. Further details: dose 50 mg/kg. It is filed as ADME, organism-based. To be noted: mouse.
The species entered for data set [2] is Homo sapiens. The data set is described as follows: In vitro metabolic stability and first pass metabolism was evaluated in human hepatic microsomes. It is filed as ADME, Liver.
Data set [3] in a line: In vivo half life in mice after 50 mg/kg (ip) administration. Type of data set: ADME, organism-based. Further details: dose 50 mg/kg. To be noted: mouse.
Data set [4] is described as follows: In vivo maximum plasma concentration was determined in mice after 50 mg/kg (ip) administration. Conditions: mouse. The arrangement: route intraperitoneal, dose 50 mg/kg. Type of data set: ADME, organism-based.
For the next data set, the target named is Collagenase 3 (Homo sapiens, UniProt P45452). As to the kind of experiment: Inhibitory activity against matrix metalloprotease-13 (MMP13).
The next data set is filed under the species Rattus norvegicus. As to the kind of experiment: In vitro metabolic stability and first pass metabolism was evaluated in rat hepatic microsomes. Type of data set: ADME, Liver.
The nature of data set [5]: In vivo half life in mice after 5 mg/kg (iv) administration. Further details: dose 5 mg/kg. Type of data set: ADME, organism-based. To be noted: mouse.
The nature of data set [6]: In vivo maximum plasma concentration was determined in mice after 5 mg/kg (iv) administration. Type of data set: ADME, organism-based. Further details: route intravenous, dose 5 mg/kg. Conditions: mouse.
Data set [7] deals with 72 kDa type IV collagenase (Homo sapiens, UniProt P08253). The data set is described as follows: Inhibitory activity against matrix metalloprotease-2 (MMP2).
72 kDa type IV collagenase, sequence (P08253 whole entry): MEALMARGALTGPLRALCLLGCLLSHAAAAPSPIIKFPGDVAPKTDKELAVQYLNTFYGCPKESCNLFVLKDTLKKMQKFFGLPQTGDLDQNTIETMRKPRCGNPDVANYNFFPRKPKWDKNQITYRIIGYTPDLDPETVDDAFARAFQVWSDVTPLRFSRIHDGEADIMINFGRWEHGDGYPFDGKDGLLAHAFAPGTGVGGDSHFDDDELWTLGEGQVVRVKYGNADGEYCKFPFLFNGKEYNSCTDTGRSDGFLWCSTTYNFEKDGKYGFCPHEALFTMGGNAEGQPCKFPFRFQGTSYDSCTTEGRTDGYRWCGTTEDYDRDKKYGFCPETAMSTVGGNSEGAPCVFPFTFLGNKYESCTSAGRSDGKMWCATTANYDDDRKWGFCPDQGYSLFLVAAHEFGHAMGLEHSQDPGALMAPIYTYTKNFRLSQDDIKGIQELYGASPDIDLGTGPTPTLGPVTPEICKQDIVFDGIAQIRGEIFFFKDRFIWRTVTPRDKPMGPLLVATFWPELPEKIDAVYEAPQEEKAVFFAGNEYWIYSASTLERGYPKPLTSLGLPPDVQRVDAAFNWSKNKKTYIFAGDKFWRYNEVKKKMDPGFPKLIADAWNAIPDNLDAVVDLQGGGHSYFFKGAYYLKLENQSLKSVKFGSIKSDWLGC
The subject of data set [8] is Mus musculus. The data set is described as follows: Tested for antitumor activity in mice against B16F10 melanoma measured as reduction in number of metastases at 200 mg/kg (ip). It is filed as functional. A digest of the protocol:
(§1)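 B16-F10 cells passaged in vitro, then 2×10^5 cells per mouse injected into the tail vein of B6D2F1 mice in PBS with 0.5% foetal calf serum. 7 mice per group. Dosing i.p. or p.o. 1 h before inoculation, then daily for 3 days (four doses). Lungs collected on day 11 and fixed in Bouin's fluid. Metastases per lung (total and ≥1 mm) given as % of control mean.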

In data set [9] the test system is Mus musculus. As to the kind of experiment: Tested for antitumor activity in mice against B16F10 melanoma measured as reduction in number of metastases at 200 mg/kg (po). It is filed as functional. The gist of the method:
as §1

The species named for data set [10] is Homo sapiens. As to the kind of experiment: In vitro absorption was measured in Caco-2 cell. It is filed as ADME.
Data set [11] in a line: In vivo maximum plasma concentration was determined in mice after 50 mg/kg (po) administration. Type of data set: ADME, organism-based. Further details: route oral, dose 50 mg/kg. Conditions: mouse.
Data set [12] in a line: Bioavailability in mouse (dose 50 mg/kg p.o.). Type of data set: ADME, organism-based. To be noted: in vivo, po.
For the next data set, the target named is T1, Interstitial collagenase (Homo sapiens, UniProt P03956).
T1 sequence (P03956 whole entry): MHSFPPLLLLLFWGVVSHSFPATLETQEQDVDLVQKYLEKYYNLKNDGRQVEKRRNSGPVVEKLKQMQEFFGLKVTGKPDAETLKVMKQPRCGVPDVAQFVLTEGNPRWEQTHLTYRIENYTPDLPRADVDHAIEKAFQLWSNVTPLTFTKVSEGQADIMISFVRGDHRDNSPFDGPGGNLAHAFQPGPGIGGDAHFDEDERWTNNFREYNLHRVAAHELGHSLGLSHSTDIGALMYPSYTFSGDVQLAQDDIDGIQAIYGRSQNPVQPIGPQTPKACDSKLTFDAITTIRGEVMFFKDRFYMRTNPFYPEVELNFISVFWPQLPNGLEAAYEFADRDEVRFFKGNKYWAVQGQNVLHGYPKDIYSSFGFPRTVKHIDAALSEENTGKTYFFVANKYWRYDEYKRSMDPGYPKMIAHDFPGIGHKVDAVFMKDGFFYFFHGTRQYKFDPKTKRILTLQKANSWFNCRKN
As to the kind of experiment: Inhibitory activity against matrix metalloprotease-1 (MMP1).

Data set [13] in a line: Bioavailability in mouse (dose 50 mg/kg i.p.). Type of data set: ADME, organism-based. Conditions: in vivo, ip.
For the next data set, the target named is Stromelysin-1 (Homo sapiens, UniProt P08254). The data set is described as follows: Inhibitory activity against matrix metalloprotease-3 (MMP3).
Stromelysin-1, sequence (P08254 whole entry): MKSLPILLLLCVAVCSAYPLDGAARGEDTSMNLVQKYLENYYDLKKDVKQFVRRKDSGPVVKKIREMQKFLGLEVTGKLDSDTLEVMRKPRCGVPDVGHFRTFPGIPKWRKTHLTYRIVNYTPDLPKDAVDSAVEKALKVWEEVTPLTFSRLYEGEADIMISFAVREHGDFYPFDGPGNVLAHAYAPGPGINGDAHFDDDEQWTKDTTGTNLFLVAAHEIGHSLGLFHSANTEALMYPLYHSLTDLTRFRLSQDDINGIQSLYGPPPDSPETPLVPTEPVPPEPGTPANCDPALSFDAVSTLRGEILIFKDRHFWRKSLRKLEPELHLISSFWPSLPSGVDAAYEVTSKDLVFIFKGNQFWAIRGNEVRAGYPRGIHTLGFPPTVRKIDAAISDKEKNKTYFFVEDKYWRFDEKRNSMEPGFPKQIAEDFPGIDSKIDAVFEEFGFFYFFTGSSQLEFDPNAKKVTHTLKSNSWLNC
Data set [14] has as its system Mus musculus. As to the kind of experiment: Tested for antitumor activity in mice against B16F10 melanoma measured as reduction in number of metastases at 100 mg/kg (po). Type of data set: functional. The gist of the method: as §1
In data set [15] the target is Matrix metalloproteinase-9 (Homo sapiens, UniProt P14780). As to the kind of experiment: Inhibitory activity against matrix metalloprotease-9 (MMP9).
Matrix metalloproteinase-9, sequence (P14780 whole entry): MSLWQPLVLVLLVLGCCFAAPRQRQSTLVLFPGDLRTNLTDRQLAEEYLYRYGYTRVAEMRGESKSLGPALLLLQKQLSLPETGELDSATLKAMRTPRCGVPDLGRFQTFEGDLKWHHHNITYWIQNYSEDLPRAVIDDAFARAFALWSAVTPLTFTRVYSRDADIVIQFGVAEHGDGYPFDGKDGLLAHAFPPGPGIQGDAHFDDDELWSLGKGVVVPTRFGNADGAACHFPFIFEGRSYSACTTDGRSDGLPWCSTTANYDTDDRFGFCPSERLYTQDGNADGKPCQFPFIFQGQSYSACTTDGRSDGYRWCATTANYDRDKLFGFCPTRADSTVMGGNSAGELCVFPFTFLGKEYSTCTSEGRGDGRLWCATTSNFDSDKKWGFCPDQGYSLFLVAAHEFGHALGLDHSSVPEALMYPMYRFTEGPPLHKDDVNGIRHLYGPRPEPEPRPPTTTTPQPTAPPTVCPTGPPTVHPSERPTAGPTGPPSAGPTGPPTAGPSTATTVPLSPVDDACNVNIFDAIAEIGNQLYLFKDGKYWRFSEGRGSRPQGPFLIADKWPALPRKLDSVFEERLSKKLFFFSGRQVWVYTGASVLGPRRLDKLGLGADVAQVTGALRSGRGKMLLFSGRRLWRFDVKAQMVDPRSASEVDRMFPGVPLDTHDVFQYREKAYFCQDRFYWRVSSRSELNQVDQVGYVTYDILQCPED
Data set [16] relates to Mus musculus. As to the kind of experiment: Tested for antitumor activity in mice against B16F10 melanoma measured as reduction in number of metastases at 100 mg/kg (ip). Type of data set: functional. A digest of the protocol: as §1
In data set [17] the test system is Mus musculus. The data set is described as follows: Tested for antitumor activity in mice against B16F10 melanoma measured as reduction in number of metastases at 50 mg/kg (ip). Type of data set: functional. A digest of the protocol:
as §1

Data set [18] has as its system Mus musculus. As to the kind of experiment: Tested for antitumor activity in mice against B16F10 melanoma measured as reduction in number of metastases at 25 mg/kg (ip). Type of data set: functional. A digest of the protocol:
as §1

Data set [19] can be described thus: Bioavailability determined. Type of data set: ADME, organism-based. Conditions: eutheria, in vivo.

Take `O=C(O)[C@H]1[C@H](CN2C(=O)c3ccccc3C2=O)CC[C@@H]1SCCc1ccc(-c2ccc(F)cc2)cc1`: the half-life in data set [1] is 4 h; in data set [3] it was 4 h; in data set [5] it was 3.5 h. The MF in the data set filed under Homo sapiens [2] is 62%; in the data set filed under Rattus norvegicus, 55%. Further, the results for the Cmax in [4], in [6] and in [11] were 130 µg/mL, 40 µg/mL and 107 µg/mL, respectively. In addition, the IC50 at Collagenase 3 worked out at 248 nM; in data set [7] it was 62 nM; on Interstitial collagenase, 6000 nM; at Stromelysin-1 it was 60 nM; in [15] it was 26 nM. The No. of metastases in the data set with Mus musculus [8] amounted to 24.5; with Mus musculus [9], 68; in the data set with Mus musculus [14], 72; in the data set on Mus musculus [16] it was 32.5. Also, the Absorption in the data set filed under Homo sapiens [10] is 90%. In addition, the bioavailability in data set [12] was 93%; in data set [13], 100%.

Consider `O=C(O)[C@H]1[C@H](Cn2nnc3ccccc3c2=O)CC[C@@H]1Sc1ccc(-c2ccc(Cl)cc2)cc1`, for which the half-life in data set [1] is 3 h; in data set [3], 4 h; in data set [5], 3.4 h. Also, the results for the MF in the data set listed under Homo sapiens [2] and in the data set filed under Rattus norvegicus were 100% and 74%, respectively. Further, the Cmax in [4] was found to be 203 µg/mL; in data set [6], 40 µg/mL; in [11] it was 93 µg/mL. The No. of metastases with Mus musculus [17] was found to be 39; with Mus musculus [9], 74.5; in the data set with Mus musculus [18], 45; in the data set on Mus musculus [14], 70; in the data set on Mus musculus [16], 30. Besides, the Absorption in the data set filed under Homo sapiens [10] came to 95%. In addition, the figures for the bioavailability in data set [12] and in data set [13] were 69% and 100%, respectively. Besides, at Interstitial collagenase, the IC50 is > 100000 nM and 12000 nM.

In the case of `O=C(NO)C(CCn1nnc2ccccc2c1=O)CSc1ccc(-c2ccc(Cl)cc2)cc1` (stereo not drawn), the IC50 was 1.2 nM on Collagenase 3; 0.06 nM in data set [7]; > 10000 nM at Interstitial collagenase; 10 nM on Stromelysin-1; 0.5 nM in data set [15]. Besides, the bioavailability in [19] was < 30%.
